Experimental data: ChEMBL document CHEMBL3108663, “Cembrane-type diterpenoids from the Chinese liverworts Chandonanthus hirtellus and C. birmensis” (J Nat Prod, 2014)

Assays:
Format in all cases: functional, cell-based
DU-145 = test: Cytotoxicity against human DU145 cells after 24 hrs by MTT assay; conditions: DU-145, 24 h
Method in brief: (§1)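 Cells plated 24 h before treatment, then exposed continuously to a range of compound concentrations for 24 h. MTT added and incubated 4 h at 37 °C under 5% CO2. Absorbance read at 570 nm. IC50 taken from plotted results with untreated cells set at 100%. Run at least three times; means ± SD of triplicates.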

[1] = Cytotoxicity against human A172 cells after 24 hrs by MTT assay; conditions: A 172, 24 h; method in brief: as §1
NCI-H1299 = test: Cytotoxicity against human NCI-H1299 cells after 24 hrs by MTT assay; conditions: NCI-H1299, 24 h; method in brief: as §1
A549 = test: Cytotoxicity against human A549 cells after 24 hrs by MTT assay; conditions: A549, 24 h; method in brief: as §1
NCI-H292 = test: Cytotoxicity against human NCI-H292 cells after 24 hrs by MTT assay; conditions: NCI-H292, 24 h; method in brief: as §1
[2] = Cytotoxicity against rat PC12 cells after 24 hrs by MTT assay; conditions: PC-12, 24 h; method in brief: as §1
PC-3 = test: Cytotoxicity against human PC3 cells after 24 hrs by MTT assay; conditions: PC-3, 24 h; method in brief: as §1

CC(=O)O[C@@]1(C)CCC(=O)[C@@H](C)CCC[C@]2(C)O[C@H]2C(=O)C(=C(C)C)CC1
IC50 (DU-145): 43.7 µM
IC50 [1]: 23.1 µM
IC50 (NCI-H1299): 17.2 µM
IC50 (A549): 31.1 µM
IC50 (NCI-H292): 21.4 µM
IC50 [2]: 24.5 µM
IC50 (PC-3): 24.3 µM

CC(=O)O[C@@]1(C)CCC(=O)[C@H](C)CCC[C@]2(C)O[C@H]2C(=O)C(=C(C)C)CC1
IC50 (DU-145): > 50 µM
IC50 [1]: 31.9 µM
IC50 (NCI-H1299): 19.5 µM
IC50 (A549): > 50 µM
IC50 (NCI-H292): 38.9 µM
IC50 [2]: 43.8 µM
IC50 (PC-3): 44.9 µM

CC(=O)O[C@@]1(C)CCC(=O)/C(C)=C/CC[C@]2(C)O[C@H]2C(=O)C(=C(C)C)CC1
IC50 (DU-145): > 50 µM
IC50 [1]: 37.3 µM
IC50 (NCI-H1299): 40.3 µM
IC50 (A549): > 50 µM
IC50 (NCI-H292): 48.7 µM
IC50 [2]: 40.6 µM
IC50 (PC-3): > 50 µM

CC(=O)O[C@]1(C)CCC(=C(C)C)C(=O)[C@@H]2O[C@@]2(C)CC/C=C(\C)[C@H](O)CC1
IC50 (DU-145): > 50 µM
IC50 [1]: > 50 µM
IC50 (NCI-H1299): 20.9 µM
IC50 (A549): 21.5 µM
IC50 (NCI-H292): > 50 µM
IC50 [2]: 30.2 µM
IC50 (PC-3): > 50 µM

CC(=O)O[C@@]1(C)C/C=C2\O[C@H](C[C@@H]2C)C[C@]2(C)O[C@H]2C(=O)C(=C(C)C)CC1
IC50 (DU-145): > 50 µM
IC50 [1]: > 50 µM
IC50 (NCI-H1299): 28.3 µM
IC50 (A549): > 50 µM
IC50 (NCI-H292): > 50 µM
IC50 [2]: 41.1 µM
IC50 (PC-3): > 50 µM

CC(=O)O[C@]1(C)CCC(=C(C)C)C(=O)[C@@H]2O[C@@]2(C)C[C@H]2C[C@H](C)[C@@](O)(CC1)O2
IC50 (DU-145): > 50 µM
IC50 [1]: > 50 µM
IC50 (NCI-H1299): 23.5 µM
IC50 (A549): > 50 µM
IC50 (NCI-H292): > 50 µM
IC50 [2]: 37.1 µM
IC50 (PC-3): > 50 µM

CC(=O)O[C@@]1(C)CCC/C(C)=C/CC[C@@]2(C)O[C@@H]2C(=O)C(=C(C)C)CC1
IC50 (DU-145): > 50 µM
IC50 [1]: > 50 µM
IC50 (NCI-H1299): 41.6 µM
IC50 (A549): > 50 µM
IC50 (NCI-H292): > 50 µM
IC50 [2]: 47.1 µM
IC50 (PC-3): > 50 µM

CC(C)=C1CC[C@]2(C)CC[C@]3(O[C@H](C[C@@H]3C)C[C@]3(C)O[C@H]3C1=O)O2
IC50 (DU-145): > 50 µM
IC50 [1]: > 50 µM
IC50 (NCI-H1299): > 50 µM
IC50 (A549): > 50 µM
IC50 (NCI-H292): > 50 µM
IC50 [2]: 36.4 µM
IC50 (PC-3): > 50 µM

CC(C)=C1CC[C@]2(C)CC[C@]3(O[C@H](C[C@H]3C)C[C@]3(C)O[C@H]3C1=O)O2
IC50 (DU-145): > 50 µM
IC50 [1]: > 50 µM
IC50 (NCI-H1299): > 50 µM
IC50 (A549): > 50 µM
IC50 (NCI-H292): 48.1 µM
IC50 [2]: > 50 µM
IC50 (PC-3): > 50 µM

CC(=O)O[C@H]1C[C@]2(C)O[C@H]2CC/C(C)=C/[C@@H](OC(C)=O)[C@]2(C)[C@@H]1[C@H]([C@]1(C)CO1)C[C@@H]2OC(C)=O
IC50 (DU-145): > 50 µM
IC50 [1]: > 50 µM
IC50 (NCI-H1299): > 50 µM
IC50 (A549): > 50 µM
IC50 (NCI-H292): > 50 µM
IC50 [2]: > 50 µM
IC50 (PC-3): > 50 µM

CC(C)[C@H]1CC[C@]2(C)C[C@]3(O)C(=CC(=O)[C@H]3C)[C@@H](C)CC[C@@H]12 [ANADENSIN]
IC50 (DU-145): > 50 µM
IC50 [1]: > 50 µM
IC50 (NCI-H1299): 34.7 µM
IC50 (A549): > 50 µM
IC50 (NCI-H292): > 50 µM
IC50 [2]: 31.1 µM
IC50 (PC-3): > 50 µM
